Test results reported in the EternaBench riboswitch data.

System: MS2 coat protein
Assay: apparent Kd, MS2 coat protein; higher = weaker binding; RNA-MaP array; FMN 200 µM where present
Procedure, shortened: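 Green signal from SNAP-549-labelled MS2 coat protein was normalised to red-channel RNA signal and to the median Fmax of control clusters. The protein was titrated from 0.7 or 1.5 nM, doubling to 3 µM, without and then with constant ligand, over designs transcribed by stalled E. coli RNA polymerase on Illumina sequencing-chip clusters, in 100 mM Tris-HCl pH 7.5, 80 mM KCl, 4 mM MgCl2, BSA, DTT, yeast tRNA and Tween-20. The apparent Kd is the median of filtered per-cluster binding-curve fits.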

[1] = designed as: OFF switch for flavin mononucleotide, no ligand
[2] = ligand present: flavin mononucleotide, designed as: OFF switch for flavin mononucleotide
[3] = designed as: ON switch for flavin mononucleotide, no ligand
[4] = ligand present: flavin mononucleotide, designed as: ON switch for flavin mononucleotide

Sequence	apparent Kd [1] [nM]	apparent Kd [2] [nM]	apparent Kd [3] [nM]	apparent Kd [4] [nM]
AUGGUACAUGAGGAUCACCCAUGUCAGGAUAUCGGCUGUGACGUGAAAAGAGUGUUGGCGAGAAGGGACUGCAA	39.7	45.6		
AUGGUGACGUAGAAGGGUGACAUGAGGAUCACCCAUGUGCCGAUAUAUCUCGAGAUAUGUCGGCCACAGGAUAUACGUGCCAUC			150	158
AUGUCGCUAGGAGGAUAUACAUGAUCUCGCACAUGUACCGCUCACGCCACAUGAGGAUCACCCAUGUAGAAGGCCUAGAGAGGU	18.6	54.8		
AUGUGGUGCGUAGGAUAUCAUUGAGGGAAACCCUGAGAAGGACGUGAGGACAUGAGGAUCACCCAUGUGGAUCACCCAUGUCAU	196	253		
AUGUUACAUGAGGAUCACCCAUGUGAGGAUAUGUGUACCCGUAAAAAAGUGUCGGGCCAUAGAAGGCAUUUGGA	48.4	49.9		
AUUAAACAUGAGGAUCACCCAUGUGAGGAUAUGCAAAAAAAAUUAUAUUAAAAAAAAAGCAGAAGGCACAUAUA	54.7	94.6		
AUUAAUAAUCGAGGAUAUCACGUCGAAUAGACGUGAGAAGGCGAUCAUAACAUGAGGAUCACCCAUGUAUUACAUGAAGUUAAU			27.5	23.9
AUUAAUCAGCAGGAUAUAAGUAUCUGAAGGUGGUUAGAAGGGCUGACAUGAGGAUCACCCAUGUGCUCUUCGUG	11.7	18.8		
AUUACGUCAGGAUAUCUGAUGUCUAACUUCGGUUAGACAUCAGAGAAGGGACAUGAGGAUCACCCAUGUAAUAG	54.5	56.2		
AUUAUACAUGAGGAUCACCCAUGUAAUUAAUUAAUUAAGAUCUAGGAUAUCAGCUCGAUUAGAGCUGAGAAGGAGAUCACAUGU			29.9	18.7
AUUAUAUAGAUAGGAUAUUGAUUAUUAUUUUAACAUGAGGAUCACCCAUGUAGCCUUAUGUAUAACAAGAAGGAUCAUUUAUUA	161	181		
AUUAUUUCAUGAGGAUAUGGCACCUUAUUGGUGCCAGAAGGCAUGUCUAUUGACAUGAGGAUCACCCAUGUAUUAAAUUAUAUA			621	45.3
AUUCACCGAGGAUAUACAUGAGGAUCACCCAUGUAAAAGAAACGGUGCCAUCGGUCGUGUAGAAGGUGGUGUUA	16.6	16.1		
AUUCUAAUAGCAGGAUAUCCCAGUAUCCUAAGUCAAAAGUUUUUGACAUGAGGAUCACCCAUGUGGGAGAAGGGCUCUGGAUAA	111	65.8		
AUUGGUGGUGUAGGAUAUAACAGCAGCUGUGGUACCGUGUGUUAAGGACAUGAGGAUCACCCAUGUUAGAAGGACACUGUCCAG	436	75.8		
AUUGUAUAGGAAGGAUAUAGAAUAUUAUUUUAACAUGAGGAUCACCCAUGUAACCUUAUGUGUAGCUAGAAGGUCCGUUUAUUA	110	162		
AUUUAACCCAGCGGUGCUGAUGCACAUGAGGAUCACCCAUGUAGAAGGCAGCUAGACACUUAAGCUGAGGAUAUACAUGUAAGA	15.6	63.3		
AUUUAAUUUAAUAAGAUCACAUGAGGAUCACCCAUGUAUAUAUAGGAUAUCAGCUCGAAUAGAGCUGAGAAGGAUAUAUACUAU	326	323		
AUUUAGUGCGAGAAGGCGUGGUCACAUGAGGAUCACCCAUGUCAGUACACGAGGAUAUCGAUUCGCUAUGUAAACAUAUGCGAC			66.8	6.62
AUUUAUGGCCAGAAGGACAUGAGGAUCACCCAUGUAGGAUAUGGACGAUUUUGCUCGGCGGUUUGUUAAGGAAGCACCGGUGGU			14.3	7.23
AUUUAUGGCCAGAAGGACAUGAGGAUCACCCAUGUAGGAUAUGGACGAUUUUGCUUGGCGGUUCGUUUAGGAAGCACCGGUGGU			23.8	7.18
AUUUCAGUCAGAGGAUAUUGUUUAUCUCUAUUGCAAGAAGGCUGAUCUUACUACCCACUUAUGAAACAUGAGGAUCACCCAUGU			20.8	16.8
AUUUGCGAAUCAGGAUAUGGACCAGCACAUGAGGAUCACCCAUGUCUGCCGGCGAGCCGGCUAGGCCAGAAGGGAUGUGCUCAA			87	18.2
